Columns and labels:
[1] = target: Sodium-dependent dopamine transporter (Homo sapiens, UniProt Q01959); test: Displacement of [3H]-Win35428 from human recombinant DAT receptor expressed in stable HEK cells at 10 uM after 90 mins by microbeta scintillation counting method relative to control; format: cell-based
Mu-type opioid receptor [2] = target: T1, Mu-type opioid receptor (Homo sapiens, UniProt P35372); test: Displacement of [3H]-DAMGO from human recombinant MOR receptor expressed in stable HEK cells at 10 uM after 90 mins by microbeta scintillation counting method relative to control; format: cell-based
Outline: (§1)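 Radioligand binding run by the NIMH Psychoactive Drug Screening Program. […] Otherwise Ki comes from sigmoidal curve fits of triplicate measurements in a single experiment, or is averaged over repeated experiments each run in triplicate.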

[3] = target: 5-hydroxytryptamine receptor 7 (Homo sapiens, UniProt P34969); test: Displacement of [3H]-LSD from human recombinant 5-HT7 receptor expressed in stable HEK cells at 10 uM after 90 mins by microbeta scintillation counting method relative to control; format: cell-based; outline: as §1
[4] = target: 5-hydroxytryptamine receptor 5A (Homo sapiens, UniProt P47898); test: Displacement of [3H]-LSD from human recombinant 5-HT5A receptor expressed in Flp-In CHO cells after 90 mins by microbeta scintillation counting method; format: cell-based; outline: as §1
[5] = target: Sigma intracellular receptor 2 (Homo sapiens, UniProt Q5BJF2); test: Displacement of […] from human recombinant sigma2 receptor expressed in HEKT cells at 10 uM after 90 mins by microbeta scintillation counting method relative to control; format: cell-based; outline: as §1
[6] = target: Alpha-2B adrenergic receptor (Homo sapiens) (UniProt P18089); test: Displacement of [3H]-Rauwolscine from human recombinant adrenergic Alpha2B receptor expressed in HEKT cells at 10 uM after 90 mins by microbeta scintillation counting method relative to control; format: cell-based
[7] = target: Muscarinic acetylcholine receptor M3 (Homo sapiens, UniProt P20309); test: Displacement of [3H]-QNB/[3H]-NMS from human recombinant Muscarinic acetylcholine M3 receptor expressed in stable CHO cells at 10 uM after 90 mins by microbeta scintillation counting method relative to control; format: cell-based
[8] = target: Kappa-type opioid receptor (Homo sapiens, UniProt P41145); test: Displacement of [3H]-U69593 from human recombinant KOR receptor expressed in stable HEK cells at 10 uM after 90 mins by microbeta scintillation counting method relative to control; format: cell-based
D(2) dopamine receptor = D(2) dopamine receptor (Homo sapiens, UniProt P14416); test: Displacement of [3H]-N-methylspiperone from human recombinant dopamine D2 receptor expressed in stable fibroblast cells after 90 mins by microbeta scintillation counting method; format: cell-based; outline: as §1
Histamine H2 receptor = Histamine H2 receptor (Homo sapiens, UniProt P25021); test: Displacement of [125I]-Iodoaminopotentidine from human recombinant histamine H2 receptor expressed in stable HEK cells after 90 mins by microbeta scintillation counting method; format: cell-based; outline: as §1
Histamine H1 receptor = Histamine H1 receptor (Homo sapiens, UniProt P35367); test: Displacement of [3H]-Pyrilamine from human recombinant histamine H1 receptor expressed in stable HEK cells at 10 uM after 90 mins by microbeta scintillation counting method relative to control; format: cell-based
Mu-type opioid receptor [9] = target: T1, Mu-type opioid receptor; test: Displacement of [3H]-DAMGO from human recombinant MOR receptor expressed in stable HEK cells after 90 mins by microbeta scintillation counting method; format: cell-based; outline: as §1
[10] = target: 5-hydroxytryptamine receptor 6 (Homo sapiens, UniProt P50406); test: Displacement of [3H]-LSD from human recombinant 5-HT6 receptor expressed in stable HEK cells after 90 mins by microbeta scintillation counting method; format: cell-based; outline: as §1
[11] = target: 5-hydroxytryptamine receptor 2A (Homo sapiens, UniProt P28223); test: Displacement of [3H]-Ketanserin from human recombinant 5-HT2A receptor transiently expressed in HEKT cells at 10 uM after 90 mins by microbeta scintillation counting method relative to control; format: cell-based; outline: as §1
[12] = target: Beta-1 adrenergic receptor (Homo sapiens, UniProt P08588); test: Displacement of [125I]-pindolol from human recombinant adrenergic Beta1 receptor expressed in Flp-In CHO cells at 10 uM after 90 mins by microbeta scintillation counting method relative to control; format: cell-based; outline: as §1
[13] = target: T2, 5-hydroxytryptamine receptor 3A (Homo sapiens, UniProt P46098); test: Displacement of [3H]-GR65630 from human recombinant 5-HT3 receptor expressed in HEKT cells after 90 mins by microbeta scintillation counting method; format: cell-based; outline: as §1
T2 sequence (P46098 whole entry): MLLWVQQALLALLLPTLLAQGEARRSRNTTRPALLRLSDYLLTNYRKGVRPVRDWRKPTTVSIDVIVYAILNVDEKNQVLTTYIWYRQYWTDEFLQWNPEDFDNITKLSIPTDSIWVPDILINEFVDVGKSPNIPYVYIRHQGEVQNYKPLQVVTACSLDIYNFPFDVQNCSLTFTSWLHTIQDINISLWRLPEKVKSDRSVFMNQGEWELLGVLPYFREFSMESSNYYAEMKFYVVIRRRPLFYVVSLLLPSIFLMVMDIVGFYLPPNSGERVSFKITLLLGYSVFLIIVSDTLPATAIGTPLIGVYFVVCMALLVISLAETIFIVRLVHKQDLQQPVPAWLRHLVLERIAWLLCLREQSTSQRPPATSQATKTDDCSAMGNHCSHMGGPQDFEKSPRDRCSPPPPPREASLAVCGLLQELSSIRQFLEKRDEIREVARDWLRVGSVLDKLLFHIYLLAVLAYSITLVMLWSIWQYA

661W [14] = test: Cytotoxicity against mouse 661W cells at 200 uM after 24 hrs by MTT assay; format: cell-based
Outline: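 661W cells treated 24 h with test agent at 10, 30, 100 and 200 μM. Viability is measured by MTT and compared with nontreated cells.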

Homo sapiens [15] = species on record: Homo sapiens; test: Selectivity index, ratio of Ki for human recombinant adrenergic alpha1A receptor to Ki for human recombinant sigma1 receptor
Outline: (§2)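 Both Ki values in each ratio come from NIMH Psychoactive Drug Screening Program radioligand binding. […] Other targets were given full binding curves, measured in triplicate, and Ki was taken from a sigmoidal curve fit. Some values were repeated in duplicate or triplicate independent experiments.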

Homo sapiens [16] = species on record: Homo sapiens; test: Selectivity index, ratio of Ki for human recombinant adrenergic Beta1 receptor expressed in Flp-In CHO to Ki for human recombinant sigma1 receptor; outline: as §2
Homo sapiens [17] = species on record: Homo sapiens; test: Selectivity index, ratio of Ki for human recombinant 5-HT6 receptor to Ki for human recombinant sigma1 receptor
Homo sapiens [18] = species on record: Homo sapiens; test: Selectivity index, ratio of Ki for human recombinant 5-HT1E receptor to Ki for human recombinant sigma1 receptor
Homo sapiens [19] = species on record: Homo sapiens; test: Selectivity index, ratio of Ki for human recombinant 5-HT1B receptor to Ki for human recombinant sigma1 receptor
Homo sapiens [20] = species on record: Homo sapiens; test: Selectivity index, ratio of Ki for human recombinant adrenergic Alpha1B receptor to Ki for human recombinant sigma1 receptor; outline: as §2
661W [21] = test: Cytoprotective activity in mouse 661W cells assessed as inhibition of t-BHP induced oxidative stress by measuring increase in cell viability after 24 hrs by MTT assay; format: functional, cell-based
Homo sapiens [22] = species on record: Homo sapiens; test: Selectivity index, ratio of Ki for human recombinant 5-HT1D receptor to Ki for human recombinant sigma1 receptor

Chain of Muscarinic acetylcholine receptor M3 (P20309 whole entry, looked up): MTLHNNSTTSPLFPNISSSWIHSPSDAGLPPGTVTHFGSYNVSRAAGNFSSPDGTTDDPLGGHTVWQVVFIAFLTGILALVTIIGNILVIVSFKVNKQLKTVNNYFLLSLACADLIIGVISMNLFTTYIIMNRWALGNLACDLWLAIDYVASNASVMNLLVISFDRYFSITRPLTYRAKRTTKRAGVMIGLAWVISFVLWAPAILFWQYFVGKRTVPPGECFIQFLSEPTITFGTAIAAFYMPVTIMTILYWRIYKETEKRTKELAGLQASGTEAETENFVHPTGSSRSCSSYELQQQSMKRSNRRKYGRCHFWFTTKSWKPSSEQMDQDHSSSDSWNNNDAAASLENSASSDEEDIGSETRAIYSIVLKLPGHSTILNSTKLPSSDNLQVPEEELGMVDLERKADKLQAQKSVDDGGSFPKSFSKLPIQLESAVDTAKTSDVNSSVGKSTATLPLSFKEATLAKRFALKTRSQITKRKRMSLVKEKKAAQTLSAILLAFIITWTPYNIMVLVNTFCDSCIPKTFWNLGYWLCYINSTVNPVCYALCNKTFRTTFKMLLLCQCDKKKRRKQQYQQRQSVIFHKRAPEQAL
Chain of 5-hydroxytryptamine receptor 6 (P50406 whole entry): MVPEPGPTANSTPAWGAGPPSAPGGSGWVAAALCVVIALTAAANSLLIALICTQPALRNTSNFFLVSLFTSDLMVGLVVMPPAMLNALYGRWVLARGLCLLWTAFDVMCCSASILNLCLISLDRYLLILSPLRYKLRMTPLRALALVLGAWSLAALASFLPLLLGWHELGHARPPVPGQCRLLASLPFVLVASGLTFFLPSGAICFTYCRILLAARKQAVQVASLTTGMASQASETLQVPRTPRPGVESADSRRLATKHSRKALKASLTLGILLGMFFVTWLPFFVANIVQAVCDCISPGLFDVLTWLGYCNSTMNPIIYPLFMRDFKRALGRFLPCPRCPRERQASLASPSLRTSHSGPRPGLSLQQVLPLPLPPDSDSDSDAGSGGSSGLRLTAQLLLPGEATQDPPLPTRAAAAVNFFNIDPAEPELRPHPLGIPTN
T1 sequence (P35372 whole entry): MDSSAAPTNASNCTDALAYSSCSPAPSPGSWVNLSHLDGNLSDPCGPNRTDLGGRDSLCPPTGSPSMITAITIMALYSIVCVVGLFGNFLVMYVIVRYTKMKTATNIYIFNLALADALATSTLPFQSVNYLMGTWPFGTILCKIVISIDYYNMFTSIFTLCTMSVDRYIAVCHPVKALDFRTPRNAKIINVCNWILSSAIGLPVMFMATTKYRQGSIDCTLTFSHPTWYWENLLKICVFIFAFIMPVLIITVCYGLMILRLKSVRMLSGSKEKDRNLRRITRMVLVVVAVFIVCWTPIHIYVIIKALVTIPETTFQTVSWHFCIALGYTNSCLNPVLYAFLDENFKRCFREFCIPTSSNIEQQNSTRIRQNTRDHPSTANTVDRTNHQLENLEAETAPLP
Chain of Histamine H2 receptor (P25021 whole entry): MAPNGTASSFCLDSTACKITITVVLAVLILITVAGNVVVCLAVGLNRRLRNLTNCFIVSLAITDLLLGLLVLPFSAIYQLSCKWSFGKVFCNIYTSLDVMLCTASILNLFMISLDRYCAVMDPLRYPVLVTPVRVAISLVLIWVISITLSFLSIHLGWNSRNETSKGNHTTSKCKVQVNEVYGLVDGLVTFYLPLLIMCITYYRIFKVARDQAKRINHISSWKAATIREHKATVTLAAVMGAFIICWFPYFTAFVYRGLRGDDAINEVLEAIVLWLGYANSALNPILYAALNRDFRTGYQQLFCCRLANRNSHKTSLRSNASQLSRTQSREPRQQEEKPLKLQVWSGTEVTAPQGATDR
Chain of Sigma intracellular receptor 2 (Q5BJF2 whole entry): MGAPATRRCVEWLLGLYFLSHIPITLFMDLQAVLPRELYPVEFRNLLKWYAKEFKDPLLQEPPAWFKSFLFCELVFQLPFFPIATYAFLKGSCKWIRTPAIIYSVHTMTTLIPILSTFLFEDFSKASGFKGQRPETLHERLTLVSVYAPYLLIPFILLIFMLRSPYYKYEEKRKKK
Chain of 5-hydroxytryptamine receptor 5A (P47898 whole entry): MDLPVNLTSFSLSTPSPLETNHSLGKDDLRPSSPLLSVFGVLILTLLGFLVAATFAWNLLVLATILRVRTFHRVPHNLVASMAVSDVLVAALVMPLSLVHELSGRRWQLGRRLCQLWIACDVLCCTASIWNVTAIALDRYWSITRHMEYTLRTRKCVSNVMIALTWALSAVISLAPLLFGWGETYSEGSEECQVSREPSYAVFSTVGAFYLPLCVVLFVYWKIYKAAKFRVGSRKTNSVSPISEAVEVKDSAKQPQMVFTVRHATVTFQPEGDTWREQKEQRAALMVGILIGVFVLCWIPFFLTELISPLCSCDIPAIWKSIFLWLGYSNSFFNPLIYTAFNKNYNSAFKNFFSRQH
Chain of D(2) dopamine receptor (P14416 whole entry): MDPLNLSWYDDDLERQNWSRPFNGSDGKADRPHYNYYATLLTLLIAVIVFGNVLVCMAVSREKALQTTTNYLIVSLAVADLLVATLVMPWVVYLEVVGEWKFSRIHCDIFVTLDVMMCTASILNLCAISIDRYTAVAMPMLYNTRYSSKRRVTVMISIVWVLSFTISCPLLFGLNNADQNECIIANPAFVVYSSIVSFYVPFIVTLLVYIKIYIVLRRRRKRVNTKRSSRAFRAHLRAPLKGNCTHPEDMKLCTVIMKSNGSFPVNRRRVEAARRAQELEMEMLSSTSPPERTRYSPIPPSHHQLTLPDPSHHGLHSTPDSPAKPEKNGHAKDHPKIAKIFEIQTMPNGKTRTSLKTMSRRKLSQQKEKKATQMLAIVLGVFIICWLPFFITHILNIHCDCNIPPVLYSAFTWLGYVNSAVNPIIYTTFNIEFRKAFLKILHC
Chain of Histamine H1 receptor (P35367 whole entry): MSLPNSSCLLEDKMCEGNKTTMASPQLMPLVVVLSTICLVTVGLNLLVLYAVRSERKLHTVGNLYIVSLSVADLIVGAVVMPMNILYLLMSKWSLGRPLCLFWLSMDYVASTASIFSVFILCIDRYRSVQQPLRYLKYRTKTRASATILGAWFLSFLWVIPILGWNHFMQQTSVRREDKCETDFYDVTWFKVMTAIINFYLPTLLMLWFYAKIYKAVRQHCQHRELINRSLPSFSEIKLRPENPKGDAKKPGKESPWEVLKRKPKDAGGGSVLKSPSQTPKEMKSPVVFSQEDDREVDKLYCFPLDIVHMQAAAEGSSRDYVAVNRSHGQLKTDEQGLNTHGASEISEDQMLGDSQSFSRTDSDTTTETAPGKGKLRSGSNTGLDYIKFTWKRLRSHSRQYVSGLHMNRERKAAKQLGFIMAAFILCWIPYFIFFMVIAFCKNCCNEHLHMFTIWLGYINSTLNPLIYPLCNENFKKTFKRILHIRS
Chain of 5-hydroxytryptamine receptor 2A (P28223 whole entry): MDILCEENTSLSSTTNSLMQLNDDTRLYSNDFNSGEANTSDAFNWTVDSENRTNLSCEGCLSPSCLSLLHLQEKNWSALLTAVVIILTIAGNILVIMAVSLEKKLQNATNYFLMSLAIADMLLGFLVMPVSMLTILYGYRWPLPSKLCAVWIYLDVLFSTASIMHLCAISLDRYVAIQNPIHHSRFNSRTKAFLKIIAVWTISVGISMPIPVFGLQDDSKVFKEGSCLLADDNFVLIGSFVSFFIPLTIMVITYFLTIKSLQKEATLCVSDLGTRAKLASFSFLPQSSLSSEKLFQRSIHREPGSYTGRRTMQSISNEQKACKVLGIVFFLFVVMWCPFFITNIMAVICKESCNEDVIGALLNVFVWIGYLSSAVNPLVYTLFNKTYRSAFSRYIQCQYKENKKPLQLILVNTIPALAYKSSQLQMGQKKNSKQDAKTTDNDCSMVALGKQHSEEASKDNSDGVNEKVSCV
Chain of Sodium-dependent dopamine transporter (Q01959 whole entry): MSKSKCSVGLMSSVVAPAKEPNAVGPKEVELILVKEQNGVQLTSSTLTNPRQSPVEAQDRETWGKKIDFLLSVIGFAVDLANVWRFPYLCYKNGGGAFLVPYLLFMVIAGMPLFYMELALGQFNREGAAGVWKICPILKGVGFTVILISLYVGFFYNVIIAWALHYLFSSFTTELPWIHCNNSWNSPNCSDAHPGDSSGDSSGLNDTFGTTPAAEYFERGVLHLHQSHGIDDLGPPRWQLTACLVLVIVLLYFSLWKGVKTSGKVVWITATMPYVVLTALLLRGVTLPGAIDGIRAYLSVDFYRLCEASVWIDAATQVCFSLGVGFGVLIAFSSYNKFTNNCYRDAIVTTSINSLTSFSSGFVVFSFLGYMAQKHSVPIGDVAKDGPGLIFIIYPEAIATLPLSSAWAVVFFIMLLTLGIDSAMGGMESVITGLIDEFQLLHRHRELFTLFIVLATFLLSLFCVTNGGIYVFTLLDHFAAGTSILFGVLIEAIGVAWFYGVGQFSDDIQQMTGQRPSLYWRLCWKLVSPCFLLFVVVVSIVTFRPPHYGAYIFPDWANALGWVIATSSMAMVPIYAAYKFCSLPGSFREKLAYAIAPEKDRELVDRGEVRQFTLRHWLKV
Chain of Beta-1 adrenergic receptor (P08588 whole entry, looked up): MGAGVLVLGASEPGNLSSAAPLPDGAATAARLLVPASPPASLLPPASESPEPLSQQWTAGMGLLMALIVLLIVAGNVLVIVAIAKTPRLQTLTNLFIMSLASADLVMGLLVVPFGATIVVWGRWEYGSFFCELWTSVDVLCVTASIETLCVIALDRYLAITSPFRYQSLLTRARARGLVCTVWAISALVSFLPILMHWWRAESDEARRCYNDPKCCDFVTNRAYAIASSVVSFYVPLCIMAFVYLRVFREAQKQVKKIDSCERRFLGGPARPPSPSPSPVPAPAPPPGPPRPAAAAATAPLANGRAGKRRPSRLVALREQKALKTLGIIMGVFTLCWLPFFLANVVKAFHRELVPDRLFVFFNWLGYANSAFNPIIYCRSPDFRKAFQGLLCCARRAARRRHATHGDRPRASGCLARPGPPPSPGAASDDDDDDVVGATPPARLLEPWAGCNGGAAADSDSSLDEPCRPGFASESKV

Row | SMILES | inhibition [1] [%] | inhibition (Mu-type opioid receptor [2]) [%] | inhibition [3] [%] | Ki [4] [µM] | inhibition [5] [%] | inhibition [6] [%] | inhibition [7] [%] | inhibition [8] [%] | Ki (D(2) dopamine receptor) [µM] | Ki (Histamine H2 receptor) [µM] | inhibition (Histamine H1 receptor) [%] | Ki (Mu-type opioid receptor [9]) [µM] | Ki [10] [µM] | inhibition [11] [%] | inhibition [12] [%] | Ki [13] [µM] | further results
1 | CC[C@H]1c2cc(C)ccc2OC[C@@]1(C)N (racemic) | < 50 | < 50 | < 50 | > 10 | < 50 | < 50 | < 50 | < 50 | > 10 | > 10 | < 50 | > 10 | > 10 | < 50 | < 50 | > 10 | –
2 | COc1cc(OC)c2c(c1)OC[C@@]1(C)NCC[C@@H]21 (racemic) | < 50 | < 50 | – | – | < 50 | < 50 | < 50 | < 50 | > 10 | > 10 | < 50 | > 10 | > 10 | – | – | > 10 | Activity (661W [14]): Non-Toxic; Ratio Ki (Homo sapiens [15]): > 20; Ratio Ki (Homo sapiens [16]): > 20; Ratio Ki (Homo sapiens [17]): > 20; Ratio Ki (Homo sapiens [18]): > 20; Ratio Ki (Homo sapiens [19]): > 20; Ratio Ki (Homo sapiens [20]): > 20; Activity (661W [21]): Dose-dependent effect; Ratio Ki (Homo sapiens [22]): > 20
3 | C[C@@]12CN(c3ccccc3)c3ccccc3[C@@H]1CCN2 (racemic) | – | – | – | – | – | – | – | – | > 10 | 2 | – | > 10 | > 10 | – | – | > 10 | –
4 | CC[C@H]1c2cc(OC)ccc2CC[C@@]1(C)N (racemic) | – | – | < 50 | 2 | < 50 | – | < 50 | – | > 10 | > 10 | – | 2 | > 10 | < 50 | < 50 | > 10 | –
5 | CC[C@H]1c2ccccc2N(c2ccccc2)C[C@@]1(C)N (racemic) | – | – | – | > 10 | – | – | – | – | > 10 | > 10 | – | > 10 | > 10 | – | – | > 10 | –

From ChEMBL document CHEMBL4304834, “3-Amino-chromanes and Tetrahydroquinolines as Selective 5-HT2B, 5-HT7, or σ1 Receptor Ligands” (ACS Med Chem Lett, 2019)
